These results are taken from ChEMBL document CHEMBL3853263, “Effect of intercalator and Lewis acid-base branched peptide complex formation: boosting affinity towards HIV-1 RRE RNA” (Medchemcomm, 2016).

The source made the active and inactive calls. The calls are words filed in the database; no cut-off is given here. Numbered stars: 1 amine (or outer) side, 2 acyl side, 3 side chain; on linkers, the order of the positions; unused ones are H or OH. Side chains are listed from the residue outwards. Peptide text beside a SMILES is read from it. * marks the point of attachment. Benzoyl(4-B(OH)2) = O=C(c1ccc(B(O)O)cc1)*; Acridin9yl = c1ccc2c(*)c3ccccc3nc2c1; εLys = N[C@@H](CCCCN[*:1])C(=O)[*:2]; Suc = O=C(CCC(=O)[*:2])[*:1]

The nature of data set [1]: Binding affinity to HIV1 wild type [32P]-labeled RRE-2B RNA after 4 hrs by electrophoretic mobility shift assay. On the set-up: species or system Human immunodeficiency virus 1. The gist of the method: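 5'-³²P RRE-IIB (4 nM in 2x phosphate buffer, pH 7.0) is refolded at 95 °C for 3 min, then rt for 20 min. It is mixed 1:1 with peptide in water (final 0.001–10 µM) for 4 h at rt. Complexes are resolved by 10% native PAGE at 4 °C. Kd is the 50%-binding concentration from a sigmoidal fit of % RNA bound vs log[peptide]. Triplicates.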
On the technique in general: Mobility shift assays separate free from complexed probe on a gel.

The nature of data set [2]: Cytotoxicity against human U87 cells transfected with CD4/CXCR4 assessed as decrease in cell viability up to 100 uM after 24 hrs by MTT assay. Conditions: u-87mg atcc. It is filed as toxicity, cell-based. The procedure, abridged: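 U87 CXCR4 cells are seeded at 1 x 10⁴/well and incubated overnight at 37 °C in 5% CO₂. They are treated with 100, 50 or 10 µM (final) compound for 24 h. Tetrazolium dye is added for 4 h, then solubilization/stop solution for 1 h. A570 is read and normalized to untreated cells set at 1.0.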
A general note: Tetrazolium assays rely on reduction of a dye to a coloured formazan, in cell work by metabolically active cells.

Data set [3] deals with Human immunodeficiency virus 1. Put plainly: Antiviral activity against HIV1 NL4-3 infected in human U87 cells transfected with CD4/CXCR4 assessed as inhibition of viral replication at 100 uM preincubated for 1 hr followed by viral infection for 24 hrs and subsequent compound wash out and addition of additional compound measured at 72 hrs post infection by p24 assay. It is filed as functional, cell-based. Conditions: U-87MG ATCC. The procedure, abridged: (§1)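 U87-CD4/CXCR4 cells are seeded at 1 x 10⁴/well and left to adhere overnight. Compounds come from 1 mM stocks in water, diluted in RPMI. Cells are pretreated for 1 h, then infected with NL4-3 (CXCR4-tropic) at MOI 0.01 for 24 h. Cells are PBS-washed and given fresh medium with more compound. p24 is quantified in supernatant at 72 h post-infection.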

Data set [4] deals with Human immunodeficiency virus 1. Put plainly: Antiviral activity against HIV1 NL4-3 infected in human U87 cells transfected with CD4/CXCR4 assessed as inhibition of viral replication preincubated for 1 hr followed by viral infection for 24 hrs and subsequent compound wash out and addition of additional compound measured at 72 hrs post infection by p24 assay. It is filed as functional, cell-based, U-87MG ATCC. The procedure, abridged:
as §1

Data set [5] has as its system Human immunodeficiency virus 1. Briefly: Antiviral activity against HIV1 NL4-3 infected in human U87 cells transfected with CD4/CXCR4 assessed as inhibition of viral replication at 40 uM preincubated for 1 hr followed by viral infection for 24 hrs and subsequent compound wash out and addition of additional compound measured at 72 hrs post infection by p24 assay relative to control. Type of data set: functional, U-87MG ATCC. Conditions: Human immunodeficiency virus 1, NL4-3, U-87 MG. The procedure, abridged:
as §1

Data set [6] is described as follows: Cytotoxicity against HIV1 NL4-3 infected human U87 cells transfected with CD4/CXCR4 assessed as decrease in cell viability at 20 to 80 uM after 72 hrs by MTT assay. It is filed as toxicity, cell-based. Conditions: u-87mg atcc.
The test system of data set [7] is Human immunodeficiency virus 1. Briefly: Binding affinity to HIV1 wild type [32P]-labeled RRE-2B RNA assessed as protection of RNA from RNase T1-induced cleavage by footprinting method. The procedure, abridged:
(§2)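 5'-³²P RRE-IIB (10 nM) plus unlabeled RRE-IIB (200 nM) is heated to 95 °C for 3 min and snap-cooled. It is incubated with peptide on ice for 4 h in 10 mM Tris pH 7, 100 mM KCl, 10 mM MgCl₂. Digestion is on ice for 1 h, with RNase T1 at 1 U or RNase A at 20 ng. Cleavage is stopped by precipitation, run on 12% PAGE with 7.5 M urea, and read by autoradiography.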

In data set [8] the test system is Human immunodeficiency virus 1. Put plainly: Binding affinity to HIV1 wild type [32P]-labeled RRE-2B RNA assessed as protection of RNA from RNase A-induced cleavage at 0.2 to 20 uM by footprinting method. The procedure, abridged: as §2
The test system of data set [9] is Human immunodeficiency virus 1. Put plainly: Binding affinity to HIV1 wild type 2-aminopurine-labeled RRE-2B RNA assessed as 1:1 binding stoichiometry between compound and RNA at 0.25 to 4 molar ratio of compound/RNA by Job plot method.
Data set [10] can be described thus: Binding affinity to HIV1 wild type [32P]-labeled RRE-2B RNA after 30 mins by electrophoretic mobility shift assay. On the set-up: species or system Human immunodeficiency virus 1.
Data set [11] can be described thus: Binding affinity to HIV1 HXB3 RRE66 RNA. On the set-up: species or system Human immunodeficiency virus 1.

The Kd is the concentration at which binding is half-saturated. The term inhibition denotes the drop in the measured response relative to a control, in per cent. The term IC50 denotes the concentration at which inhibition is half-maximal. As to `CC(C)C[C@H](NC(=O)[C@H](CCCCN)NC(=O)[C@H](CCCCNC(=O)[C@H](CCCCN)NC(=O)[C@H](CCCCN)NC(=O)[C@@H](N)CCCCNc1c2ccccc2nc2ccccc12)NC(=O)[C@H](CCCCN)NC(=O)[C@H](CCCCN)NC(=O)[C@@H](N)CCCCNc1c2ccccc2nc2ccccc12)C(=O)N[C@@H](CCCCNC(=O)c1ccc(B(O)O)cc1)C(=O)N[C@@H](Cc1ccc(O)cc1)C(N)=O` (H-K(Acridin9yl)KKK([Lys-Lys-εLys-Acridin9yl])KLK(Benzoyl(4-B(OH)2))Y-NH2), the Kd in [1] worked out at 60 nM. The figures for the Activity result in data set [2], in [6] and in data set [7] were “Non-Toxic”, “Non-Toxic” and “Dose-dependent effect”, respectively. In data set [3], the inhibition entry is “Active”. The IC50 in [4] (Human immunodeficiency virus 1, NL4-3, U-87 MG) is 10100 nM. Moreover, the inhibition result in [4] (U-87MG ATCC) was “Dose-dependent effect”. Moreover, in data set [5], the inhibition at 40 µM amounted to 90%. The outcome in data set [8] and in data set [9] was Active.
For the compound `C[C@H](NC(=O)[C@H](C)NC(=O)[C@H](C)NC(=O)[C@H](CCCNC(=N)N)NC(=O)[C@H](CCC(N)=O)NC(=O)[C@H](CCCNC(=N)N)NC(=O)[C@H](CCC(=O)O)NC(=O)[C@H](CCCNC(=N)N)NC(=O)[C@H](Cc1c[nH]c2ccccc12)NC(=O)[C@H](CCCNC(=N)N)NC(=O)[C@H](CCCNC(=N)N)NC(=O)[C@H](CCCNC(=N)N)NC(=O)[C@H](CCCNC(=N)N)NC(=O)[C@H](CC(N)=O)NC(=O)[C@H](CCCNC(=N)N)NC(=O)[C@H](CCCNC(=N)N)NC(=O)[C@H](C)NC(=O)[C@H](CCC(N)=O)NC(=O)[C@H](CCCNC(=N)N)NC(=O)[C@@H](NC(=O)CCC(=O)O)[C@@H](C)O)C(=O)N[C@@H](C)C(=O)N[C@@H](CCCNC(=N)N)C(=O)O` (Suc-TRQARRNRRRRWRERQRAAAAR-OH), the Kd in data set [10] came out at 100 nM.
Consider `NCC1O[C@H](O[C@H]2[C@@H](O)[C@H](O[C@@H]3[C@@H](O)[C@H](N)C[C@H](N)[C@H]3O[C@H]3O[C@H](CN)[C@@H](O)[C@H](O)[C@H]3N)O[C@@H]2CNc2c3ccccc3nc3ccccc23)[C@H](N)[C@@H](O)[C@@H]1O` (some centres not stated), for which, in data set [11], binding was put at a Kd of 2.4 nM.
